According to ChEMBL document CHEMBL5661966, “Aurora B couples chromosome alignment with anaphase by targeting BubR1, Mad2, and Cenp-E to kinetochores” (J Cell Biol, 2003):
Activity calls are given as the source filed them. The calls are words filed in the database; no cut-off is given here.

Assays:
[1] = tested on: HeLa; experiment: Induction of cell cycle arrest in human HeLa cells assessed as increase in cyclin B1 level measured after 2 hrs by immunoblot analysis; assay type: functional, cell-based
How it was run: (§1)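 Mitotic HeLa cells were collected by selective detachment after a 12-h nocodazole block, washed free of nocodazole, and replated in the drug combinations. Cells were harvested at set times. Mitotic index was scored by MPM-2 reactivity, cyclin B1 was measured by immunoblot, and DNA content was read as histograms.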

[2] = tested on: HeLa; experiment: Induction of mitosis in human HeLa cells assessed as cyclin B1 level at 18 hrs by flow cytometric analysis; assay type: functional, cell-based
[3] = tested on: HeLa; experiment: Induction of cell cycle arrest in human HeLa cells assessed as accumulation of cells at mitotic stage measured after 2 hrs; assay type: functional, cell-based; how it was run: as §1
[4] = tested on: HeLa; experiment: Induction of cell cycle arrest in human HeLa cells assessed as mitotic index measured after 6 hrs relative to control; assay type: functional
[5] = tested on: DLD-1; experiment: Induction of cell cycle arrest in human DLD-1 cells assessed as accumulation of cells at mitotic stage upto 6 hrs by SEM analysis; assay type: functional, cell-based
[6] = Inhibition of reassociation of kinetochore with BubR1 in human DLD-1 cells assessed as BubR1/ACA fluorescence ratio measured for 40 mins (reference value: 2.23+/-1.21); assay type: functional
[7] = Inhibition of reassociation of kinetochore with BubR1 in human DLD-1 cells assessed as inter-kinetochore distance measured for 40 mins (reference value: 0.89+/-0.20 uM); assay type: functional
[8] = tested on: DLD-1; experiment: Effect on human DLD-1 cells assessed as localization of survivin to centromere measured after 1 hr by immunofluorescence imaging analysis; assay type: functional, cell-based
[9] = tested on: DLD-1; experiment: Effect on human DLD-1 cells assessed as reduction in kinetochore bound Mad2 measured after 1 hr by immunofluorescence imaging analysis; assay type: functional, cell-based
[10] = tested on: DLD-1; experiment: Inhibition of chromosome alignment in human DLD-1 cells assessed as reduction of metaphase and anaphase spindle proportion for 1 hr; assay type: functional, cell-based
[11] = tested on: HeLa; experiment: Induction of cell cycle arrest in human HeLa cells assessed as increase in cyclin B1 level measured after 1 hr by immunoblot analysis; assay type: functional, cell-based; how it was run: as §1
[12] = molecular target: Mitotic checkpoint serine/threonine-protein kinase BUB1 beta (Homo sapiens) (UniProt O60566); experiment: Inhibition of BubR1 immunoprecipitate phosphorylation in mitotic human HeLa cells released from G1/S blocks; assay type: cell-based
[13] = tested on: DLD-1; experiment: Inhibition of chromosome alignment in human DLD-1 cells assessed as abnormal chromosome appearance upto 6 hrs; assay type: functional, cell-based
[14] = tested on: DLD-1 (Homo sapiens); experiment: Effect on paclitaxel pretreated human DLD-1 cells assessed as compromising of microtubule polymerization induced spindle check point function
[15] = molecular target: Mitotic checkpoint serine/threonine-protein kinase BUB1 beta (Homo sapiens) (UniProt O60566); experiment: Inhibition of BubR1 phosphorylation in mitotic human HeLa cells released from G1/S blocks by immunoblotting analysis; assay type: cell-based
[16] = tested on: HeLa; experiment: Induction of cell cycle arrest in 12 hrs nocodazole block pretreated human HeLa cells assessed as mitotic stage exit in presence of nocodazole measured after 4 hrs; assay type: functional, cell-based
How it was run: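 HeLa cells were held in a nocodazole block for 2 or 12 h, and mitotic cells were harvested. They were replated in nocodazole alone or nocodazole plus test drug. Mitotic index was scored by MPM-2 reactivity after 4 h.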

[17] = tested on: DLD-1; experiment: Effect on human DLD-1 cells assessed as reduction in kinetochore bound CenP-E measured after 1 hr by immunofluorescence imaging analysis; assay type: functional, cell-based
[18] = tested on: HeLa; experiment: Induction of mitosis in human HeLa cells assessed as peaked mitotic index at 10 hrs by flow cytometric analysis; assay type: functional, cell-based
[19] = tested on: DLD-1; experiment: Inhibition of sister chromatid separation in human DLD-1 cells; assay type: functional, cell-based
[20] = tested on: DLD-1; experiment: Effect on human DLD-1 cells assessed as reduction in kinetochore bound BubR1 measured after 1 hr by immunofluorescence imaging analysis; assay type: functional, cell-based
[21] = tested on: HeLa; experiment: Effect on nocodazole pretreated human HeLa cells assessed as compromising of microtubule polymerization induced spindle check point function; assay type: functional, cell-based
[22] = tested on: DLD-1; experiment: Effect on human DLD-1 cells assessed as localization of Aurora B to centromere measured after 1 hr by immunofluorescence imaging analysis; assay type: functional, cell-based
[23] = tested on: hTERT-HME1; experiment: Induction of endoreduplication in human HME cells measured after 48 hrs; assay type: functional, cell-based
[24] = tested on: DLD-1; experiment: Effect on human DLD-1 cells assessed as reduction in fluorescence intensity of kinetochore bound BubR1/ACA ratio in presence of nocodazole measured by immunofluorescence imaging analysis relative to control; assay type: functional; design: scale not given: the % may be the effect or the level left
[25] = molecular target: Mitotic checkpoint serine/threonine-protein kinase BUB1 beta (Homo sapiens) (UniProt O60566); experiment: Inhibition of BubR1 phosphorylation in mitotic human HeLa cells released from G1/S blocks in presence of nocodazole by immunoblotting analysis; assay type: cell-based
[26] = tested on: A549; experiment: Induction of endoreduplication in human A549 cells measured after 48 hrs; assay type: functional, cell-based

Mitotic checkpoint serine/threonine-protein kinase BUB1 beta (Homo sapiens), sequence (O60566 whole entry): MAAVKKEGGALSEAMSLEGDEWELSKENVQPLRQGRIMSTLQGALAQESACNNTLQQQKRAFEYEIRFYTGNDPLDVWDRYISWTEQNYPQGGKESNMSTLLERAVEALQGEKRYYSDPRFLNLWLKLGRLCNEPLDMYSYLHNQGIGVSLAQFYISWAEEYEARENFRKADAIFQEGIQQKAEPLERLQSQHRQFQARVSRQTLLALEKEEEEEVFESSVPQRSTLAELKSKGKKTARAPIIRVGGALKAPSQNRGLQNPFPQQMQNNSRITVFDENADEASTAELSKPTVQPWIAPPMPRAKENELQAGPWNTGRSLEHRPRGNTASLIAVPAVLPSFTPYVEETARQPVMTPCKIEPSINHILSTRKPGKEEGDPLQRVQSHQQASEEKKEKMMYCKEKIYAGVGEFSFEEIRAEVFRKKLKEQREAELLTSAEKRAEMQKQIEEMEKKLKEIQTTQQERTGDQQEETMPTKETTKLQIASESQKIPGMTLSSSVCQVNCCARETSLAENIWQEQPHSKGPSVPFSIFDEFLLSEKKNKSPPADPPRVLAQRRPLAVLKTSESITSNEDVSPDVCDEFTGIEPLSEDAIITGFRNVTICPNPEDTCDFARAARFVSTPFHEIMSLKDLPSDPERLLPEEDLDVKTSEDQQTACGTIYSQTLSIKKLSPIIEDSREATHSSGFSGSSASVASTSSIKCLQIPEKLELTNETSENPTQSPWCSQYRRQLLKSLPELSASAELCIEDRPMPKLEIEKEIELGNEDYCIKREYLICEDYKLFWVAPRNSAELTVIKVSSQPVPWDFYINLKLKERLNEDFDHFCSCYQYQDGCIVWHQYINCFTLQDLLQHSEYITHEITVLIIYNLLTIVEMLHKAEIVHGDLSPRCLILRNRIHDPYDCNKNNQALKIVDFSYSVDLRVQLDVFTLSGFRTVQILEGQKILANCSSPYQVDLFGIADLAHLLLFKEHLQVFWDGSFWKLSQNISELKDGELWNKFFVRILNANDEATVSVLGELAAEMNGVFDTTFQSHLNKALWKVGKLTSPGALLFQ

## COC(=O)Nc1nc2cc(C(=O)c3cccs3)ccc2[nH]1 [NOCODAZOLE]
[1]
  Activity: Active
[2]
  Activity: Active
[3]
  Activity: Active
[4]
  Activity: ~25%
[5]
  Activity: Active

## CC(=O)O[C@H]1C(=O)[C@@]2(C)[C@H]([C@H](OC(=O)c3ccccc3)[C@]3(O)C[C@H](OC(=O)[C@H](O)[C@@H](NC(=O)c4ccccc4)c4ccccc4)C(C)=C1C3(C)C)[C@]1(OC(C)=O)CO[C@@H]1C[C@@H]2O [PACLITAXEL]
[6]
  Activity: 3.86
[7]
  inter-kinetochore distance: 0.58 µm
[4]
  Activity: ~25%

## COc1cc2c(Nc3ccc(NC(=O)c4ccccc4)cc3)ncnc2cc1OCCCN1CCOCC1
[8]
  Activity: Active
[9]
  Activity: Active
[10]
  inhibition: Active
[11]
  Activity: Active
[12]
  inhibition: inactive
[13]
  inhibition: Active
[14]
  Activity: Active
[15]
  inhibition: Active
[16]
  Activity: Active
[2]
  Activity: Active
[17]
  Activity: Active
[18]
  Activity: Active
[19]
  inhibition: inactive
[20]
  Activity: Active
[21]
  Activity: Active
[22]
  Activity: Active
[23]
  Activity: Active
[24]
  Activity: 0%
[25]
  inhibition: Active
[26]
  Activity: Active
[5]
  Activity: Active
